Each block holds one molecule with its values, some of them ahead of it. Calls of active or inactive are those of the source. The calls are words filed in the database; no cut-off is given here.
Key:
U-251 = assay: Antiproliferative activity against human U251 cells at 10 uM after 72 hrs by MTS assay; assay type: functional
Outline: (§1)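 Single-concentration screen. Cells at 4 × 10^4 cells/ml, seeded and incubated overnight, then given 10 µM compound in DMSO for 72 h (37 °C, 5% CO2), with DMSO-only controls. MTS added for 4 h and A490 read. Percent inhibition = (1 − OD490 treated/OD490 control) × 100, from triplicate experiments.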

Aurora kinase B [1] = target: T1, Aurora kinase B (Homo sapiens, UniProt Q96GD4); assay: Inhibition of recombinant Aur B (unknown origin) at 10 uM after 1 hr by microfluidic assay
Outline: (§2)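 Caliper microfluidic mobility-shift assay using recombinant kinases from Carna. Enzyme, substrate, ATP (at Km) and compound reacted for 1 h, then stopped with EDTA. Substrate-to-phosphoproduct conversion read on EZ Reader II. Percent inhibition calculated relative to no-enzyme blanks and full-reaction wells, each containing 2.5% DMSO.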

Aurora kinase B [2] = target: T1, Aurora kinase B; assay: Inhibition of recombinant Aur B (unknown origin) at 1 uM after 1 hr by microfluidic assay; outline: as §2
[3] = Cell cycle arrest at G1 phase in human SGC7901 cells at 3 to 6 uM after 24 hrs by flow cytometry; assay type: functional, cell-based; settings: SGC-7901
Outline: (§3)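 Cells seeded in 60 mm plates, treated for 24 h, washed twice in PBS and fixed in ice-cold 75% ethanol. Stained overnight at 4 °C with PI ([…]) containing RNase 180 U/ml, 0.15% Triton X-100 and polyethylene glycol in 4 mmol/l citrate, pH 7.8. DNA content measured by FACScan flow cytometry against a DMSO group. Mean ± SEM of three independent experiments.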

[4] = target: Epidermal growth factor receptor (Homo sapiens) (UniProt P00533); assay: Inhibition of recombinant EGFR (unknown origin) at 10 uM after 1 hr by microfluidic assay; outline: as §2
[5] = target: T2, Serine/threonine-protein kinase Sgk1 (Homo sapiens) (UniProt O00141); assay: Inhibition of recombinant SGK1 (unknown origin) at 10 uM after 1 hr by microfluidic assay; outline: as §2
T2 sequence (whole entry): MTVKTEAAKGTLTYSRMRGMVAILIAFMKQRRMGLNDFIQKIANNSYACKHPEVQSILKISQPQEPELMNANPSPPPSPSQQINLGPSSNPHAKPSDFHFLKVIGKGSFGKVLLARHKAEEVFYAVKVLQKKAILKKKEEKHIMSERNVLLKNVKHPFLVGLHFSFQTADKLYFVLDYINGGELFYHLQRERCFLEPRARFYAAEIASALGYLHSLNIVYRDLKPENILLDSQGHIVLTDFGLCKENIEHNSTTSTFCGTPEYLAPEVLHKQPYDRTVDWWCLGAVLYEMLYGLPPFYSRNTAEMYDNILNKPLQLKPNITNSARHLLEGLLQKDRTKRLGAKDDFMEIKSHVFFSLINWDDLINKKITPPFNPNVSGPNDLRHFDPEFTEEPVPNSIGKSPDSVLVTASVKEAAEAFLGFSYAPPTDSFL

[6] = Antiproliferative activity against human Bel7402 cells after 72 hrs by MTS assay; assay type: functional, cell-based; settings: Bel-7402, 72 h
Outline: (§4)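 Cells at 4 × 10^4 cells/ml, seeded and left overnight, then exposed in triplicate to 30, 10, 3, 1, 0.3 and 0.1 µM compound in DMSO for 72 h at 37 °C under 5% CO2. MTS dye added for 4 h and absorbance read at 490 nm. Inhibition = (1 − OD treated/OD DMSO control) × 100. IC50 derived from the dilution series.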

[7] = target: T3, Mast/stem cell growth factor receptor Kit (Homo sapiens, UniProt P10721); assay: Inhibition of recombinant c-Kit (unknown origin) at 0.1 uM after 1 hr by microfluidic assay; outline: as §2
[8] = target: T3, Mast/stem cell growth factor receptor Kit; assay: Inhibition of recombinant c-Kit (unknown origin) after 1 hr by microfluidic assay; outline: as §2
[9] = Antiproliferative activity against human SKBR3 cells at 10 uM after 72 hrs by MTS assay; assay type: functional, SK-BR-3; outline: as §1
[10] = Antiproliferative activity against human SGC7901 cells after 72 hrs by MTS assay; assay type: functional, cell-based; settings: SGC-7901, 72 h; outline: as §4
[11] = Antiproliferative activity against human H460 cells at 10 uM after 72 hrs by MTS assay; assay type: functional, NCI-H460
[12] = Antiproliferative activity against human PM8910 cells at 10 uM after 72 hrs by MTS assay; assay type: functional
[13] = target: T2, Serine/threonine-protein kinase Sgk1 (Homo sapiens); assay: Inhibition of recombinant SGK1 (unknown origin) at 1 uM after 1 hr by microfluidic assay; outline: as §2
[14] = Cell cycle arrest at G1 phase in human PM8910 cells at 3 to 6 uM after 24 hrs by flow cytometry; assay type: functional, cell-based; outline: as §3
[15] = Antiproliferative activity against human HCC827 cells after 72 hrs by MTS assay; assay type: functional, cell-based; settings: HCC827, 72 h; outline: as §4
[16] = Antiproliferative activity against human Bel7402 cells at 10 uM after 72 hrs by MTS assay; assay type: functional, Bel-7402
[17] = Cell cycle arrest in human SGC7901 cells assessed as reduction of cells in S phase at 3 to 6 uM after 24 hrs by flow cytometry; assay type: functional, cell-based; settings: SGC-7901; outline: as §3
[18] = target: Epidermal growth factor receptor (Homo sapiens) (UniProt P00533); assay: Inhibition of recombinant EGFR (unknown origin) at 1 uM after 1 hr by microfluidic assay; outline: as §2
[19] = target: Platelet-derived growth factor receptor beta (Homo sapiens) (UniProt P09619); assay: Inhibition of recombinant PDGFRb (unknown origin) at 0.1 uM after 1 hr by microfluidic assay; outline: as §2
[20] = target: Platelet-derived growth factor receptor beta (Homo sapiens) (UniProt P09619); assay: Inhibition of recombinant PDGFRb (unknown origin) at 1 uM after 1 hr by microfluidic assay; outline: as §2
[21] = Antiproliferative activity against human SGC7901 cells at 10 uM after 72 hrs by MTS assay; assay type: functional, SGC-7901
Aurora kinase B [22] = target: T1, Aurora kinase B; assay: Inhibition of recombinant Aur B (unknown origin) after 1 hr by microfluidic assay; outline: as §2
A549 [23] = assay: Cell cycle arrest in human A549 cells assessed as reduction of cells in S phase at 3 to 6 uM after 24 hrs by flow cytometry; assay type: functional, cell-based; outline: as §3
A549 [24] = assay: Cell cycle arrest at G1 phase in human A549 cells at 3 to 6 uM after 24 hrs by flow cytometry; assay type: functional, cell-based; outline: as §3
[25] = target: Vascular endothelial growth factor receptor 2 (Homo sapiens) (UniProt P35968); assay: Inhibition of recombinant KDR (unknown origin) at 10 uM after 1 hr by microfluidic assay; outline: as §2
[26] = target: Platelet-derived growth factor receptor beta (Homo sapiens) (UniProt P09619); assay: Inhibition of recombinant PDGFRb (unknown origin) at 10 uM after 1 hr by microfluidic assay; outline: as §2
[27] = target: T3, Mast/stem cell growth factor receptor Kit; assay: Inhibition of recombinant c-Kit (unknown origin) at 1 uM after 1 hr by microfluidic assay; outline: as §2
[28] = Cell cycle arrest in human PM8910 cells assessed as reduction of cells in S phase at 3 to 6 uM after 24 hrs by flow cytometry; assay type: functional, cell-based; outline: as §3
[29] = Antiproliferative activity against human HCC827 cells at 10 uM after 72 hrs by MTS assay; assay type: functional
[30] = target: T3, Mast/stem cell growth factor receptor Kit; assay: Inhibition of recombinant c-Kit (unknown origin) at 10 uM after 1 hr by microfluidic assay; outline: as §2
NCI-H1975 = assay: Antiproliferative activity against human NCI-H1975 cells at 10 uM after 72 hrs by MTS assay; assay type: functional; outline: as §1
A549 [31] = assay: Antiproliferative activity against human A549 cells after 72 hrs by MTS assay; assay type: functional, cell-based; settings: A549, 72 h; outline: as §4
[32] = Antiproliferative activity against human PM8910 cells after 72 hrs by MTS assay; assay type: functional, cell-based; settings: PM8910, 72 h; outline: as §4
[33] = target: Epidermal growth factor receptor (Homo sapiens) (UniProt P00533); assay: Inhibition of recombinant EGFR (unknown origin) at 0.1 uM after 1 hr by microfluidic assay; outline: as §2
[34] = Antiproliferative activity against human H460 cells after 72 hrs by MTS assay; assay type: functional, cell-based; settings: NCI-H460, 72 h; outline: as §4
[35] = Antiproliferative activity against rat NRK-52E cells after 72 hrs by MTS assay; assay type: cell-based
[36] = target: Vascular endothelial growth factor receptor 2 (Homo sapiens) (UniProt P35968); assay: Inhibition of recombinant KDR (unknown origin) at 0.1 uM after 1 hr by microfluidic assay; outline: as §2
[37] = target: Vascular endothelial growth factor receptor 2 (Homo sapiens) (UniProt P35968); assay: Inhibition of recombinant KDR (unknown origin) at 1 uM after 1 hr by microfluidic assay; outline: as §2
Aurora kinase B [38] = target: T1, Aurora kinase B; assay: Inhibition of recombinant Aur B (unknown origin) at 0.1 uM after 1 hr by microfluidic assay; outline: as §2
A549 [39] = assay: Antiproliferative activity against human A549 cells at 10 uM after 72 hrs by MTS assay; assay type: functional
[40] = target: T2, Serine/threonine-protein kinase Sgk1 (Homo sapiens); assay: Inhibition of recombinant SGK1 (unknown origin) at 0.1 uM after 1 hr by microfluidic assay; outline: as §2
A549 [41] = assay: Cell cycle arrest in human A549 cells assessed as reduction of cells in S phase at 5 to 10 uM after 24 hrs by flow cytometry; assay type: functional, cell-based; outline: as §3
[42] = Cell cycle arrest in human PM8910 cells assessed as reduction of cells in S phase at 5 to 10 uM after 24 hrs by flow cytometry; assay type: functional, cell-based; outline: as §3
A549 [43] = assay: Cell cycle arrest at G1 phase in human A549 cells at 5 to 10 uM after 24 hrs by flow cytometry; assay type: functional, cell-based; outline: as §3
[44] = Cell cycle arrest at G1 phase in human SGC7901 cells at 5 to 10 uM after 24 hrs by flow cytometry; assay type: functional, cell-based; settings: SGC-7901; outline: as §3
[45] = Cell cycle arrest at G1 phase in human PM8910 cells at 5 to 10 uM after 24 hrs by flow cytometry; assay type: functional, cell-based; outline: as §3
[46] = Cell cycle arrest in human SGC7901 cells assessed as reduction of cells in S phase at 5 to 10 uM after 24 hrs by flow cytometry; assay type: functional, cell-based; settings: SGC-7901; outline: as §3

T3 sequence (P10721 whole entry): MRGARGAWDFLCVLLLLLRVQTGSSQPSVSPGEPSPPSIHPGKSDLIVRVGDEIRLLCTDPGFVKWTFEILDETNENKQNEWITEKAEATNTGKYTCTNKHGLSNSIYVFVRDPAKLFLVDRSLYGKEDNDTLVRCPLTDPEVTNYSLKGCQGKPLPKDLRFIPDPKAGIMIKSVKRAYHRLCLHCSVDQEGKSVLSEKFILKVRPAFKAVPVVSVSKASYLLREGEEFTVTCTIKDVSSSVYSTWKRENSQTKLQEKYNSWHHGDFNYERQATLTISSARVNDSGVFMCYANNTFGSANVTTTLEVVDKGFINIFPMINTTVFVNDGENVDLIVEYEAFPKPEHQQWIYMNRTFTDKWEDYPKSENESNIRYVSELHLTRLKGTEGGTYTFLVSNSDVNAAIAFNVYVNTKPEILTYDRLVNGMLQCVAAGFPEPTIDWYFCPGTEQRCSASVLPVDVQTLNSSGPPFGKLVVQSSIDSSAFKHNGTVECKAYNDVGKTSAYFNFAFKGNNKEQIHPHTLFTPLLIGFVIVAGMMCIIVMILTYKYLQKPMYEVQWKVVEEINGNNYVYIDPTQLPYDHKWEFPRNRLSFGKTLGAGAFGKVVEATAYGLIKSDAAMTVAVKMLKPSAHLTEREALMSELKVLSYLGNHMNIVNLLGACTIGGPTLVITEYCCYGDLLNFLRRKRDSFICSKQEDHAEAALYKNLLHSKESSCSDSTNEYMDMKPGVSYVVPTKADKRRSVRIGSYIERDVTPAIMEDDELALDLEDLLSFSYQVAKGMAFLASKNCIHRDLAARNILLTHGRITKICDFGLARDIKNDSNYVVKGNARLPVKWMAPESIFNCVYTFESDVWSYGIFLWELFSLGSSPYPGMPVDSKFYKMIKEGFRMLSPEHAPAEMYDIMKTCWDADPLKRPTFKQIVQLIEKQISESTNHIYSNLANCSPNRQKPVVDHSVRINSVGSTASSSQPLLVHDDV
T1 sequence (Q96GD4 whole entry): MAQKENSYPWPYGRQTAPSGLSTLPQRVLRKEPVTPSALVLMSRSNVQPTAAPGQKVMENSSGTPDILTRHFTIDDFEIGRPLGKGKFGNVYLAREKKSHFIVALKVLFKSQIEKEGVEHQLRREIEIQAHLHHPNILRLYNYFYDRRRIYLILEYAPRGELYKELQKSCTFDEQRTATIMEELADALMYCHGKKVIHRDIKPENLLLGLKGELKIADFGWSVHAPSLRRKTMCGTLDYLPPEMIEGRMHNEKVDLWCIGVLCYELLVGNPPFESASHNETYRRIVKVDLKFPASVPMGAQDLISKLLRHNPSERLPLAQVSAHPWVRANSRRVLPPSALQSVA
Chain of Vascular endothelial growth factor receptor 2 (Homo sapiens) (P35968 whole entry): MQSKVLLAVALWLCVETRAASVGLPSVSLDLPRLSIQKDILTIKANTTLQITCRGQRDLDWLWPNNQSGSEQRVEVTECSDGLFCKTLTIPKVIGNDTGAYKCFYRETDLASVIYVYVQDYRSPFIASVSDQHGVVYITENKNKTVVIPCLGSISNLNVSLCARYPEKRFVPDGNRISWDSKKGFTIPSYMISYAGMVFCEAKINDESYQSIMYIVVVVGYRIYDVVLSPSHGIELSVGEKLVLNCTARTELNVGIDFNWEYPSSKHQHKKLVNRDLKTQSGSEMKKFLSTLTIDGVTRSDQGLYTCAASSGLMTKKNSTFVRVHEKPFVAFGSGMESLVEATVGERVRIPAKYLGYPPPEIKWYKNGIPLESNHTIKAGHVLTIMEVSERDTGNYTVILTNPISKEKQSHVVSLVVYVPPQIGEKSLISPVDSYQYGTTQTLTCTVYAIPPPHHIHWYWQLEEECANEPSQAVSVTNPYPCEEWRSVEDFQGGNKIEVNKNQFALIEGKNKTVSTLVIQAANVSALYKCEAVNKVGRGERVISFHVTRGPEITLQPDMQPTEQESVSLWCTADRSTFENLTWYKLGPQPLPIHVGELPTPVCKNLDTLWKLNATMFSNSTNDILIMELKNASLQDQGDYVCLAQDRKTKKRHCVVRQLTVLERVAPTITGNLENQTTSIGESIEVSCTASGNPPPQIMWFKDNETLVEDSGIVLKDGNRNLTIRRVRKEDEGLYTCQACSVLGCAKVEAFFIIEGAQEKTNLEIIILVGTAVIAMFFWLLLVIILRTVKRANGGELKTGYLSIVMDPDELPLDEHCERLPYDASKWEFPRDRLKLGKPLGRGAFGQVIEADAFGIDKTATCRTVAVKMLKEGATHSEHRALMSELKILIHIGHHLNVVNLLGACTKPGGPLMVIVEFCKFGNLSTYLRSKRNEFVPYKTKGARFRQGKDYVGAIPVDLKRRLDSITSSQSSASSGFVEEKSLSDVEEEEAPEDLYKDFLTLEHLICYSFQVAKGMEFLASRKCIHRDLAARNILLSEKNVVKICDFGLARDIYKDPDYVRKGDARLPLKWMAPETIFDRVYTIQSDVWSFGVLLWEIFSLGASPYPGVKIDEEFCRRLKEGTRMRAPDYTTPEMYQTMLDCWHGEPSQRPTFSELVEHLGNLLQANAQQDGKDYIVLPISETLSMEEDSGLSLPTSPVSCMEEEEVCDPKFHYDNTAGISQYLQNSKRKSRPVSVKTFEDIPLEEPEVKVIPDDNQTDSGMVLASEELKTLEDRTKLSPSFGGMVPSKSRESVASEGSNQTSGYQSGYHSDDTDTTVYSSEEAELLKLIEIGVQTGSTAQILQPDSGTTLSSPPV
Chain of Platelet-derived growth factor receptor beta (Homo sapiens) (P09619 whole entry): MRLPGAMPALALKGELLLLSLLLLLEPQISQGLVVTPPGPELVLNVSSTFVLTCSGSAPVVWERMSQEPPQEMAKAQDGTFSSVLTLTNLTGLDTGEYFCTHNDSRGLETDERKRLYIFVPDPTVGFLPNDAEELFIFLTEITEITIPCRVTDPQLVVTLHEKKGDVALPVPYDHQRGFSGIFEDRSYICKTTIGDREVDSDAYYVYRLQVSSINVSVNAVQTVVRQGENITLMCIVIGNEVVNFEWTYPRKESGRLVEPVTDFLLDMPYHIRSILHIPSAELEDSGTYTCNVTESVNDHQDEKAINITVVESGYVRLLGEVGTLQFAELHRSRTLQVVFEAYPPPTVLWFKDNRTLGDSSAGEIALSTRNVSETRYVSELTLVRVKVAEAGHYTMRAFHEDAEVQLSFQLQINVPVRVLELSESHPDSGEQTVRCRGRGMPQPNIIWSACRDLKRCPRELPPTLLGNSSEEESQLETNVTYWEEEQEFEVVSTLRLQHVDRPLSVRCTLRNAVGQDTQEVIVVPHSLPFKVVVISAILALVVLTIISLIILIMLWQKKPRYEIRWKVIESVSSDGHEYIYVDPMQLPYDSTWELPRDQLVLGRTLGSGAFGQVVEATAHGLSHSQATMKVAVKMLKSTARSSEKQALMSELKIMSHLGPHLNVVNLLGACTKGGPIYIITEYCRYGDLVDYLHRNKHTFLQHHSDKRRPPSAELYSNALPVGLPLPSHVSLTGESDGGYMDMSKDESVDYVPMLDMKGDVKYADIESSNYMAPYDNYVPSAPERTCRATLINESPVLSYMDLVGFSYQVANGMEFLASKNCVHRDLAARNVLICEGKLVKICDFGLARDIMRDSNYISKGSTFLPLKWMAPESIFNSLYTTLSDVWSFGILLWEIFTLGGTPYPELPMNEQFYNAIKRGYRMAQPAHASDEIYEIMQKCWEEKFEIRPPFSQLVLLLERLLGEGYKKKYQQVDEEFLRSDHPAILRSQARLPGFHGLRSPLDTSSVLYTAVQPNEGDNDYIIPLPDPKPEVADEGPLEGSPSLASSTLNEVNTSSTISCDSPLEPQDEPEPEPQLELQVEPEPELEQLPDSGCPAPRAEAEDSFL
Chain of Epidermal growth factor receptor (Homo sapiens) (P00533 whole entry): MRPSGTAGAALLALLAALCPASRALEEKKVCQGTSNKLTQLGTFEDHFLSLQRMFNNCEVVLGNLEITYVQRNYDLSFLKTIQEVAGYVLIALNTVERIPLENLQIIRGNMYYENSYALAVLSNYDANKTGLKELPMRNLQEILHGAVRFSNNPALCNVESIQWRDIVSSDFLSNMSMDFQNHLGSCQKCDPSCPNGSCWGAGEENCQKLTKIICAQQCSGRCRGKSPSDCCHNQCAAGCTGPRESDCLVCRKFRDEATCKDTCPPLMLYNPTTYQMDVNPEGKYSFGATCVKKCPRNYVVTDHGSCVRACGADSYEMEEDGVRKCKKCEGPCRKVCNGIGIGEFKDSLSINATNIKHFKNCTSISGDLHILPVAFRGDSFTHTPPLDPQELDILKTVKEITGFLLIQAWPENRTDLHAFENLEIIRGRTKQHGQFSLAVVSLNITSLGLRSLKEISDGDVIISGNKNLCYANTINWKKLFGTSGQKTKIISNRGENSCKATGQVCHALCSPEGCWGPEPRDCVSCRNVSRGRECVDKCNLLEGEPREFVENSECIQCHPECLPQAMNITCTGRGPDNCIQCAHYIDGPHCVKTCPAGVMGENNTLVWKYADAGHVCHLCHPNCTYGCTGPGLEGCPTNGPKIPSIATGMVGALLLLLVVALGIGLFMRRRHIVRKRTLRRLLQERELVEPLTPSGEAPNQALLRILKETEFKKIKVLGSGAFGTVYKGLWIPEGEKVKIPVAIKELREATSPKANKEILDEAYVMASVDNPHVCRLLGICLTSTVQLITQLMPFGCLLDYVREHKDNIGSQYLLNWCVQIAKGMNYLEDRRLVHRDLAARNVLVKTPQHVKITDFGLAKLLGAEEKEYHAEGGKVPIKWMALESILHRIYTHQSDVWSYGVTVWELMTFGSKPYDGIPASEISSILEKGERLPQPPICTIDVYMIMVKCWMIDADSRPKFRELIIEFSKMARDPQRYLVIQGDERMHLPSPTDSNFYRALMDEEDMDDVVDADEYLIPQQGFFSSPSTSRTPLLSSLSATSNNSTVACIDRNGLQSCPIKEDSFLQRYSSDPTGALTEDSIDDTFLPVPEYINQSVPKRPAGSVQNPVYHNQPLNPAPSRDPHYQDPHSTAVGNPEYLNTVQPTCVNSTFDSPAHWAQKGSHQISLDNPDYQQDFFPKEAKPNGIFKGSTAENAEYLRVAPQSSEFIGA

- inhibition (Aurora kinase B [1]): 88.3%
- inhibition (Aurora kinase B [2]): 53.5%
- inhibition [4]: 24.3%
- inhibition [5]: 42.4%
- inhibition [7]: 31.9%
- IC50 [8]: 0.071 µM
- inhibition [13]: 11.8%
- inhibition [18]: 20%
- inhibition [19]: 13.6%
- inhibition [20]: 46.7%
- IC50 (Aurora kinase B [22]): 0.587 µM
- inhibition [25]: 62.6%
- inhibition [26]: 76%
- inhibition [27]: 56.4%
- inhibition [30]: 57.6%
- IC50 (A549 [31]): 3.04 µM
- inhibition [33]: 19.1%
- inhibition [36]: 6%
- inhibition [37]: 14.7%
- inhibition (Aurora kinase B [38]): 14.4%
- inhibition [40]: 3.56%
Structure (SMILES): O=C1Nc2ccccc2/C1=C/c1ccc(N2CCN(C(=O)CCCl)CC2)cc1
- Activity (U-251): 20.43%
- Activity [3]: Active
- IC50 [6]: 3.39 µM
- Activity [9]: 26.45%
- IC50 [10]: 2.85 µM
- Activity [11]: 66.63%
- Activity [12]: 59.46%
- Activity [14]: Active
- IC50 [15]: 12.7 µM
- Activity [16]: 49.21%
- Activity [17]: Active
- Activity [21]: 60.98%
- Activity (A549 [23]): Active
- Activity (A549 [24]): Active
- Activity [28]: Active
- Activity [29]: 56.47%
- Activity (NCI-H1975): 67.22%
- IC50 [32]: 2.76 µM
- IC50 [34]: 20.1 µM
- IC50 [35]: > 30 µM
- Activity (A549 [39]): 54.9%

- inhibition (Aurora kinase B [1]): 93.5%
- inhibition (Aurora kinase B [2]): 41.6%
- inhibition [4]: 75.4%
- inhibition [5]: 90.7%
- inhibition [7]: 19.1%
- IC50 [8]: 0.128 µM
- inhibition [13]: 38.3%
- inhibition [18]: 30.1%
- inhibition [19]: 0.4%
- inhibition [20]: 26.2%
- IC50 (Aurora kinase B [22]): 2.21 µM
- inhibition [25]: 30.6%
- inhibition [26]: 61.8%
- inhibition [27]: 55.3%
- inhibition [30]: 88.2%
- IC50 (A549 [31]): 10.1 µM
- inhibition [33]: 14.9%
- inhibition [36]: 13.4%
- inhibition [37]: 7.2%
- inhibition (Aurora kinase B [38]): 4.5%
- inhibition [40]: 2.2%
Structure (SMILES): C=CC(=O)N1CCN(c2ccc(/C=C3\C(=O)Nc4ccccc43)cc2)CC1
- Activity (U-251): 31.7%
- IC50 [6]: 7.68 µM
- Activity [9]: 27.99%
- IC50 [10]: 9.75 µM
- Activity (A549 [41]): Active
- Activity [11]: 71.31%
- Activity [12]: 59.52%
- IC50 [15]: 7 µM
- Activity [16]: 55.06%
- Activity [42]: Active
- Activity [21]: 55.46%
- Activity [29]: 57.19%
- Activity (NCI-H1975): 60.01%
- IC50 [32]: 6.74 µM
- Activity (A549 [43]): Active
- IC50 [34]: 11.5 µM
- IC50 [35]: 28.8 µM
- Activity [44]: Active
- Activity [45]: Active
- Activity (A549 [39]): 50.28%
- Activity [46]: Active

From ChEMBL document CHEMBL3352626, “Synthesis and biological evaluation of novel oxindole-based RTK inhibitors as anti-cancer agents” (Bioorg Med Chem, 2014)
